Measurements from different studies.
Lines come from different studies, so protocols differ.
Target: Serine/threonine-protein kinase Nek11 (NEK11, Homo sapiens, UniProt Q8NG66)
Residues used in one study (Q8NG66 1-645): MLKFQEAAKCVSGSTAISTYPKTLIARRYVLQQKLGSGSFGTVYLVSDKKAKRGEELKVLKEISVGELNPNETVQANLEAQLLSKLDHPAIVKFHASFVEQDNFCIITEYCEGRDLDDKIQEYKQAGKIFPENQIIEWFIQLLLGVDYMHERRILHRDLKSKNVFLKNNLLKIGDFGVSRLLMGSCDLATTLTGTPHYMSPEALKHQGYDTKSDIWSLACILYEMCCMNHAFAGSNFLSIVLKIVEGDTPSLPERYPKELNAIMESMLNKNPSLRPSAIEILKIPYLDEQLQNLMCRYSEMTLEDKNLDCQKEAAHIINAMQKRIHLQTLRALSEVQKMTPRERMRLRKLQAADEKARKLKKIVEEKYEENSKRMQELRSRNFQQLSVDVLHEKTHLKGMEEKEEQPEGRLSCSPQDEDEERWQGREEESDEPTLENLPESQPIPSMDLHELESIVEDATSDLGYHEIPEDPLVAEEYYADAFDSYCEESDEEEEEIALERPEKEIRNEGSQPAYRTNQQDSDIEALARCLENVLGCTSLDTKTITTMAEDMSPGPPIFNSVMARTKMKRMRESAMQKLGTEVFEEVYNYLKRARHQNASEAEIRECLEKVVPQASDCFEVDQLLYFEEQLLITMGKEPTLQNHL

For `Cc1ccc(Nc2nccc(N(C)c3ccc4c(C)n(C)nc4c3)n2)cc1S(N)(=O)=O`, the inhibition was 23% (enzyme activity, inhibitor; 10 µM).
`CC(=O)N1CCC(c2ccc(C(=O)NC(=N)N)cc2C(F)(F)F)CC1` gave a remaining binding of 100% (cell-free assay, competition with immobilised ligand; 1 µM).
With `Oc1cccc(-c2nc(N3CCOCC3)c3oc4ncccc4c3n2)c1` the remaining signal was 109% (cell-free assay; 0.5 µM).
The remaining signal of `Nc1ncnc2occ(-c3ccc(NC(=O)Nc4cc(C(F)(F)F)ccc4F)cc3)c12` is reported as 9.3% (cell-free assay, inhibitor; 20 µM).
`CC(C)(C)c1nc(-c2cccc(NS(=O)(=O)c3c(F)cccc3F)c2F)c(-c2ccnc(N)n2)s1` has a remaining activity of 1% (enzyme activity, inhibitor, radiometric; 1 µM).
For `CS(=O)(=O)N1CCCC(NC(=O)[C@H](CCC2CCCCC2)NC(=O)c2ccc(CNc3ncnc4c3nnn4-c3ccccc3)cc2)C1` (some centres unmarked), the remaining binding was 100% (cell-free assay, competition with immobilised ligand; 0.1 µM).
With `CCCOc1ccc(OC)c(F)c1C(=O)c1ccc(C(=O)N[C@@H]2CNC[C@H]2NC(=O)c2ccc3[nH]ncc3c2)cc1` the remaining activity was 45% (enzyme activity, inhibitor; 10 µM).
`O=C(Nc1cnn(-c2csc(C(=O)NC3COC3)c2)c1)Nc1c(F)cccc1Cl` has a remaining activity of 89.5% (enzyme activity, inhibitor; 5 µM).
`CCN(CC)c1ccc(C2=NNC(=O)CC2C)cc1[N+](=O)[O-]` (centres unmarked) gave a remaining activity of 114% (enzyme activity, inhibitor; 10 µM).
With `CN([C@@H]1CCc2c(CC(=O)O)c3ccccc3n2C1)S(=O)(=O)c1ccc(F)cc1` the remaining binding was 100% (cell-free assay, competition with immobilised ligand; 1 µM).
With `C[C@@H]1CCN(C(=O)CC#N)C[C@@H]1N(C)c1ncnc2[nH]ccc12` the remaining signal was 91.7% (cell-free assay, inhibitor; 0.5 µM).
For `CNC(=O)c1cc(Oc2ccc(NC(=O)Nc3ccc(Cl)c(C(F)(F)F)c3)cc2)ccn1`, the inhibition was 5% (enzyme activity, inhibitor; 0.3 µM).
The remaining signal of `O=C1Nc2ccc(Cl)cc2C1=Cc1cc(Cl)c(O)c(Cl)c1` is reported as 104% (cell-free assay; 0.5 µM).
With `CN1CCN(c2cnc3c(C4CCN(C(=O)c5ccc(OC(F)(F)F)cc5N)CC4)ncnc3c2)CC1` the remaining binding was 100% (cell-free assay, competition with immobilised ligand; 1 µM).
The remaining signal of `N#CCCc1ccc2c(c1)-c1[nH]c3ccc([N+](=O)[O-])cc3c1CC(=O)N2` is reported as 101% (cell-free assay; 0.5 µM).
`CN1CC(Oc2cnc(C#N)cc2-c2ccn3nc(NC(=O)C4CC4)cc3c2)C1` gave an inhibition of 11% (enzyme activity, inhibitor; 1 µM).
The remaining binding of `O=C(O)[C@H]1[C@H](Cn2nnc3ccccc3c2=O)CC[C@@H]1C(=O)c1ccc(OCCC2CCOCC2)cc1` is reported as 100% (cell-free assay, competition with immobilised ligand; 1 µM).
`CCN(CC)CCNC(=O)c1c(C)[nH]c(/C=C2\C(=O)Nc3ccc(F)cc32)c1C` has an inhibition of 16% (enzyme activity, inhibitor; 0.3 µM).
`CC1=C(C#N)C(c2ccc3c(c2)c(NC(=O)c2ccccc2C)nn3C)C(C#N)=C(C)N1` has a remaining binding of 96% (cell-free assay, competition with immobilised ligand; 1 µM).
For `Cc1sc(C(=O)NC2COC2)cc1-n1cc(NC(=O)Nc2c(F)cccc2Cl)cn1`, the remaining activity was 70% (enzyme activity, inhibitor; 10 µM).
